Data on 3 compounds can be found in publication PMC8245385 (Clinical Drug Investigation, 2021).

For data set [1] the following is noted: cited from earlier work.
For data set [2] the following is noted: cited from earlier work. The source holds these as a separate data set.
The conditions of data set [3]: cited from earlier work. The source holds these as a separate data set.
The nature of data set [4]: Plasma pharmacokinetics in the doravirine/islatravir drug interaction study. The format is in vivo, human. The method in brief: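 Healthy adults were randomized and blinded. They took oral doravirine 100 mg or placebo QD for 5 days, then islatravir 2.25 mg QD for 14 days, then both for 5 days, with no washout and ≥10 h fasting before dosing on PK days. K2EDTA plasma went to validated LC-MS/MS (islatravir LLOQ 0.10 ng/mL). AUC0–24h used linear-up/log-down; GMRs came from a ln-scale mixed-effects model.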

The test system of another data set is CYP enzymes. Conditions: cited from earlier work.
A short description of the next data set: Safety and tolerability. The format is in vivo, human. Conditions: doravirine 100 mg QD, islatravir 2.25 mg QD, alone or in combination; participants without HIV. The method in brief:
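Safety was assessed throughout the study by adverse-event monitoring, physical examinations, vital signs, electrocardiography and laboratory safety tests. Investigators graded clinical adverse events as mild, moderate or severe in intensity. The analysis set was all participants given at least one dose of active study drug or placebo. Dosing was oral with water at the same time each day.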

[5] abbreviates: single oral doses, participants without HIV.

The AUC(0-t) is exposure summed from dosing to a finite time, without extrapolation to infinity. High values mean more exposure, low ones less exposure. The Cmax is the maximum level reached in the sampled fluid or tissue. The Tmax is the time at which the peak concentration occurs.

Where two headings read alike, the source gives them in different places. A value given as a limit tells only on which side of the number the result lay.

As to `C#C[C@]1(COP(=O)(O)OP(=O)(O)OP(=O)(O)O)O[C@@H](n2cnc3c(N)nc(F)nc32)C[C@@H]1O` [islatravir-TP], the “Time at which peak intracellular islatravir-TP concentrations were attained” value in data set [1] (after islatravir administration) was 6 to 24 h. Further, the “Apparent terminal half-life of islatravir-TP” value in data set [1] (dosed daily to steady state) is given as “exceeded 7 days”. Besides, the “Time to steady state of intracellular islatravir-TP” value in data set [1] (oral QD dosing of islatravir) was no more than 28 days. Moreover, the “Intracellular half-life of islatravir-TP” value in data set [1] (single oral doses of islatravir) is 118 to 171 h.
As for `Cn1c(Cn2ccc(C(F)(F)F)c(Oc3cc(Cl)cc(C#N)c3)c2=O)n[nH]c1=O` [Doravirine], the Tolerability entry in data set [2] (doses of up to 1,200 mg in clinical studies) is on record as “generally well tolerated”. For the same compound, the Apparent terminal half-life in data set [3] (6–1200 mg orally) was 12 to 21 h. The “Time to attainment of steady state” value in data set [3] (QD dosing, 200 mg orally) is on record as “approximately 5 days”. Besides, in data set [3], the “Range of median Tmax previously reported” value was 1 to 4 h. In data set [3] (moderate CYP3A4 inducer), the “Reduction of doravirine exposure on coadministration with rifabutin” value is reported as 50%. Besides, the “Reduction of doravirine exposure on coadministration with rifampin” value in data set [3] (strong CYP3A4 inducer) was 88%. Moreover, in data set [4] (doravirine 100 mg QD with vs without islatravir 2.25 mg QD), the “Doravirine C24h, GMR (90% CI), (doravirine + islatravir)/doravirine” value is recorded as 1.12 (0.95–1.32). Further, in data set [4] (human, plasma, oral, 100 mg), the AUC(0-t) turned out to be 34 µM·h, the highest level (Cmax) was 2440 nM, the Tmax stood at 2.5 h and the concentration at 24 h stood at 773 nM. In the data set with CYP enzymes (in vitro), the “Inhibition or induction of CYP enzymes” value is “not an inhibitor or inducer of CYP enzymes”. Further, the Tolerability result in “Safety and tolerability” is on record as “generally well tolerated”.
In the case of `C#C[C@]1(CO)O[C@@H](n2cnc3c(N)nc(F)nc32)C[C@@H]1O` [Islatravir, 4'-Ethynyl-2-fluoro-2'-deoxyadenosine], the “Time to steady-state plasma concentrations” value in data set [1] (oral QD dosing) was roughly 14 days. In data set [1] (setting [5]), the Half-life of islatravir is 49 to 61 h and the “Time at which peak plasma concentrations were attained” value is given as ~ 0.5 h. In addition, in data set [2] (treatment-naive people living with HIV-1, oral doses 0.5–30 mg), the Tolerability entry is “generally well tolerated”. Also, in data set [4] (human, plasma, oral, 2.25 mg), the AUC(0-t) was 0.254 µM·h, the peak concentration (Cmax) worked out at 63.5 nM and the Tmax is 0.52 h. Besides, in the data set with CYP enzymes, the “Metabolism by CYP enzymes” value is “not metabolized by CYP enzymes”. Also, the Tolerability entry in the data set “Safety and tolerability” is recorded as “generally well tolerated”.
